Shown are actives, neighbours in structure and some others; about 1.8% of the full set was active somewhere.
PPC-1+TRAIL kill – kills PPC-1 cancer cells in the presence of TRAIL; cell killing (% activity), % at 4 µM or 5 µM; PPC-1 cells + TRAIL, ATPLite viability luminescence; AID 1443; actives 0.41% (n = 220,000);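 active = cell killing above 50% in the first pass at 4 µM, then a duplicate retest at 5 µM averaging 50% or more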
STAT3 act-1 – STAT3 signaling activation; actives 0.91% (n = 190,000); U3A cells, IL-6 STAT3-luciferase reporter, luminescence; 100% = signal with IL-6 EC80 alone; activation (% of control), % at 5.6 µM;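 active = activation above the screen-wide mean of compound activation plus 3 SD, cut at about 130% in these data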
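Test system: STAT3-luciferase reporter U3A cells; Detection: reporter luminescence signal; Times: 1 h compound pre-exposure, 6 h IL-6 stimulation, 37 °C; Benchmarks: IL-6-only high control; Also added: IL-6 stimulus at 33 ng/mL final.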
STAT1 blocker – reduces IFN-gamma driven STAT1 reporter signal | actives 0.35% (n = 200,000) | inhibition, % at 5.5 µM | NIH 3T3 STAT1-luciferase reporter, luminescence;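 active = inhibition above a set limit, the mean inhibition across all tested compounds plus 3 SD, cut at about 34% in these data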
STAT3 blocker – inhibitors of IL-6 induced STAT3 signaling; U3A cells, IL-6 STAT3-luciferase reporter, luminescence; host cell line lacks STAT1; inhibition, % at 5.5 µM; actives 0.89% (n = 190,000);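 active = inhibition above the mean inhibition across all screened compounds plus 3 SD, cut at about 44% in these data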
TRAIL sens C8 – caspase-8 TRAIL sensitization; NB7+C8 cells + TRAIL, ATPlite viability luminescence; inhibition (viability loss, TRAIL sensitization), % at 10 µM; actives 1% (n = 360,000); AID 624354;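 active = compounds causing at least 50% loss of cell viability in the single-dose screen, relative to plate controls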
STAT3 act-2 – confirmation of STAT3 signaling activators; shares compounds with STAT3 act-1; U3A STAT3-luciferase reporter, IL-6 potentiation, luminescence; U3A cells lack STAT1; 100 means same as IL-6 alone; potentiation (% of control), % at 5.7 µM; actives 64% (n = 1,200);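 active = percent activation of the STAT3 luciferase reporter above a set limit taken from the earlier primary screen, cut at about 130% in these data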
NFkB act 2 – NF-kappaB activation in STAT3 activator counter-screen; shares compounds with STAT3 act-1; human cells, NF-kappaB reporter activation; activation (% of control), % at 5.7 µM; actives 11% (n = 1,200); AID 1309; in the data active = activation above about 120%;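 note: reporter induced by TNF-alpha stimulation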
STAT1 act – STAT1 activation in STAT3 activator counter-screen; activation (% of control), % at 5.7 µM; actives 13% (n = 1,200); AID 1318; shares compounds with STAT3 act-1; NIH 3T3 STAT1-luciferase reporter, IFN-gamma, luminescence;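 active = activation above the solvent-only control well mean plus 3 SD, set per screening run, cut at about 120% in these data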
PPC-1 tox – PPC-1 cell cytotoxicity | actives 50% (n = 1,200) | cytotoxicity, % at 5 µM | PPC-1 viability, ATPlite luminescence, overnight | shares compounds with PPC-1+TRAIL kill;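 active = reconfirmed compounds whose average cytotoxicity reaches 50% or more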
Numbers stand for hits; – = inactive; · = no result given.

SMILES	PPC-1+TRAIL kill	STAT3 act-1	STAT1 blocker	STAT3 blocker	TRAIL sens C8	STAT3 act-2	NFkB act 2	STAT1 act	others
Cc1ccc(-c2cc(C(=O)N3CCN(c4ccc(F)cc4)CC3)c3ccccc3n2)o1	–	–	–	–	–	·	·	·	PPC-1 tox=–
O=C(O)CC/C(=C\c1cc([N+](=O)[O-])ccc1Cl)c1nc2ccccc2s1	–	142	–	–	–	147	–	–
Cn1c2ccc(Cl)cc2c2nc3ccccc3nc21	–	173.3	–	–	–	173.0	–	130.7	PPC-1 tox=–
Cn1c(C(=O)Nc2ccccc2)cc2sccc21	–	163	–	–	–	144	123	134
CCCn1c(NC(=O)c2ccccc2)nc2ccccc21	–	137.2	–	–	–	–	–	–	PPC-1 tox=–
C/[N+]([O-])=C/c1c(OCc2ccc(Cl)cc2Cl)ccc2ccccc12	–	138	–	–	–	–	–	–
Cc1ccccc1Nc1nnc(SCC2CCCCO2)s1 (stereo not given)	–	–	–	–	–	·	·	·
Cc1ccccc1-c1cc2c(nn1)-c1ccccc1C2=O	–	144.6	–	–	55.4	141.3	–	–	PPC-1 tox=–
COC(=O)CCC(=O)Nc1sc(C)c(C)c1C(N)=O	–	–	–	–	–	·	·	·
Cc1onc(-c2ccccc2)c1C(=O)OCC(=O)Nc1ccccc1Cl	·	·	·	·	–	·	·	·
O=C(CSc1nnc(Cc2cccs2)n1C1CCCCC1)N1CCCc2ccccc21	–	–	–	–	–	·	·	·	PPC-1 tox=–
Cc1ccc(OCC(=O)Nc2cccc3nsnc23)c(C)c1	–	145	–	–	–	–	–	–
Cc1csc(N(C)C(=O)CSc2nnc(COc3ccccc3C)o2)n1	–	–	–	–	–	·	·	·	PPC-1 tox=–
O=C(c1cc(-c2ccccc2)on1)N(Cc1cccnc1)C(c1ccccn1)c1nc2ccccc2[nH]1 (stereo not given)	·	·	·	·	–	·	·	·
Cc1cccc(NS(=O)(=O)c2ccc(C)c(C(=O)OCC(=O)Nc3cc(C)on3)c2)c1	–	140.1	–	–	–	139.7	–	–	PPC-1 tox=–
O=C(Nc1ccc2ccccc2c1)c1ccccc1[N+](=O)[O-]	·	·	·	·	–	·	·	·
CC(=O)Nc1ccc2nc(NC(=O)c3cccs3)sc2c1	–	·	·	·	–	·	·	·
CCCCCc1ccc(OCCC[n+]2ccccc2)c(CCCCC)c1	–	·	·	·	–	·	·	·
Cc1ccccc1C1c2[nH]c3ccccc3c2CCN1C(=O)c1ccc(=O)n(C)n1 (stereo not given)	–	162.9	–	–	–	168.8	–	–
Cc1ccc2[nH]c(-c3cccc(F)c3)cc(=O)c2c1	–	142	–	–	–	–	143	–
CN(C)c1ccc2c(c1)OC(N)=C(C#N)C2c1cccc(F)c1 (stereo not given)	–	146	–	–	–	–	153	–
O=C(Nc1ccccc1N1CCN(C(=O)c2ccc(Cl)cc2)CC1)c1cc2ccccc2o1	–	147	–	–	–	–	–	–
COc1ccc2[nH]c(-c3cccc(F)c3)cc(=O)c2c1	–	148	–	–	–	–	130	126
COc1ccc(N/C(=N\c2nc(C)cc(C)n2)NC(=O)C(C)C)cc1OC	–	–	–	–	–	·	·	·	PPC-1 tox=–
COc1ccc(CCNC(=O)CCCc2ccccc2)cc1OC	·	·	·	·	–	·	·	·
Cc1nc2c(-c3ccccc3)c(C)nn2c(N)c1-c1ccccc1	–	–	–	–	–	·	·	·
Clc1ccc(Nc2nc(-c3cccnc3)cs2)cc1	–	192.4	–	–	–	179.3	121.5	139.3
CC(=O)Nc1nc(-c2ccc(Cl)cc2)nc(C)c1C(C)=O	–	136.8	–	–	–	–	–	–
Cc1ccccc1NC(=O)CSc1nnc(CNC(=O)c2ccc3c(c2)OCO3)n1C	·	·	·	·	–	·	·	·
Cc1ccccc1S(=O)(=O)Nc1nc2ccccc2nc1N1CCc2ccccc2C1	–	136	–	–	–	135	–	–
